Measured values of several laboratories.
Protocols differ between the studies behind these lines.
CDK19: Cyclin-dependent kinase 19 (CDK19, Homo sapiens, UniProt Q9BWU1)
CDK19 with cyclin C: Cyclin-dependent kinase 19, with cyclin C (CDK19, Homo sapiens, UniProt Q9BWU1)

Structure (SMILES) | target | observed | action | technique | tested at | endpoint | value
F[C@@H]1CCN(c2nccc(-c3cnn4ncccc34)n2)C1 | CDK19 | binding | – | – | 1 µM | remaining binding | 100%
Cc1ccc(C(=O)Nc2ccc(CN3CCN(C)CC3)c(C(F)(F)F)c2)cc1C#Cc1cnc2cccnn12 | CDK19 | enzyme activity | inhibitor | – | 23.5 nM | remaining activity | 31%
Cc1sc(C(=O)NC2COC2)cc1-n1cc(NC(=O)Nc2c(F)cccc2Cl)cn1 | CDK19 with cyclin C | enzyme activity | inhibitor | – | 10 µM | remaining activity | 98.1%
C[C@@H]1CN(c2ccc3ncc(-c4ccc5[nH]nc(C6CC6)c5c4)n3n2)C[C@H](C)O1 | CDK19 | binding | – | competition with immobilised ligand | 0.5 µM | remaining binding | 13%
CC(C)(C)c1nc(-c2cccc(NS(=O)(=O)c3c(F)cccc3F)c2F)c(-c2ccnc(N)n2)s1 | CDK19 with cyclin C | enzyme activity | inhibitor | radiometric | 1 µM | remaining activity | 94%
C[C@@H]1CCN(c2nccc(-c3cnn4ncccc34)n2)C1 | CDK19 | binding | – | – | 1 µM | remaining binding | 97%
CC(C)(C)c1nc2c(s1)c1nc(N)ncc1c1ccc(NS(=O)(=O)c3c(F)cccc3F)c(F)c12 | CDK19 with cyclin C | enzyme activity | inhibitor | radiometric | 1 µM | remaining activity | 98%
O=C(Nc1cnn(-c2csc(C(=O)NC3COC3)c2)c1)Nc1c(F)cccc1Cl | CDK19 with cyclin C | enzyme activity | inhibitor | – | 5 µM | remaining activity | 96.2%
CN1CCN(C(=O)c2ccc3cc(CCNc4ccnc5ccc(C#N)cc45)ccc3c2)CC1 | CDK19 | binding | – | competition with immobilised ligand | 2 µM | inhibition | > 85%
